Reference: ChEMBL document CHEMBL4382247, “A novel series of napabucasin derivatives as orally active inhibitors of signal transducer and activator of transcription 3 (STAT3)” (Eur J Med Chem, 2019)
≈ marks a conversion by molar mass, not a printed value. Calls of active or inactive are those of the source. The rule behind the calls is not given here.

What was measured:
U-251 [1] = test: Antiproliferative activity against human U251 cells after 72 hrs by MTT assay; format: functional, cell-based; settings: U-251, 72 h
Procedure, shortened: (§1)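 Cells seeded at 5 × 10^3 per well and cultured 24 h before compound addition at varied concentrations, then grown a further 72 h; 0.5% DMSO as solvent control. MTT (5mg/ml solution) added for 4 h, formazan dissolved in DMSO, absorbance read at 570nm. Each treatment in triplicate; Mean ± SD.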

HepG2 [2] = test: Antiproliferative activity against human HepG2 cells after 72 hrs by MTT assay; format: functional, cell-based; settings: HepG2, 72 h; procedure, shortened: as §1
HT-29 [3] = test: Antiproliferative activity against human HT-29 cells after 72 hrs by MTT assay; format: functional, cell-based; settings: HT-29, 72 h; procedure, shortened: as §1
PC-3 = test: Antiproliferative activity against human PC3 cells after 72 hrs by MTT assay; format: functional, cell-based; settings: PC-3, 72 h; procedure, shortened: as §1
HepG2 [4] = test: Potency index, ratio of napabucasin IC50 to test compound IC50 for human HepG2 cells; format: functional
HT-29 [5] = test: Potency index, ratio of napabucasin IC50 to test compound IC50 for human HT-29 cells; format: functional
CT26 [6] = test: Potency index, ratio of napabucasin IC50 to test compound IC50 for mouse CT26 cells; format: functional
[7] = Aqueous solubility of the compound in water at 2 mg after 24 hrs by HPLC analysis; format: physicochemical
Procedure, shortened: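 Aqueous solubility measured by HPLC against calibration standards at 15–125 µg/mL. Values are the mean of at least three determinations ± SD.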

CT26 [8] = test: Antitumor activity against mouse CT26 cells implanted in BALB/c mouse assessed as tumor growth inhibition at 50 mg/kg, po administered once daily measured every 3 days relative to control; format: functional; settings: 72 h, read-out: TGI
Procedure, shortened: (§2)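 Male BALB/c mice, 6 weeks old, given 1 × 10^6 CT-26 cells subcutaneously in the right flank. At about 70 mm3 tumour volume, randomized into groups of five and dosed orally once daily with 50mg/kg or vehicle (5% NMP in PEG 400). Tumours measured by caliper every 3 days, V = ab^2/2. Tumours weighed at sacrifice. TGI computed from mean tumour weights. T/C computed as mean RTV (Vt/V0) treated over control.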

CT26 [9] = test: Antitumor activity against mouse CT26 cells implanted in BALB/c mouse assessed as tumor growth at 50 mg/kg, po administered once daily measured every 3 days relative to control; format: functional; procedure, shortened: as §2
[10] = Cardiotoxicity in BALB/c mouse implanted with mouse CT26 cells assessed as effect on heart morphology by measuring edema at 50 mg/kg, po administered once daily by H and E staining based histopathological analysis; format: toxicity, organism-based; settings: in vivo
Procedure, shortened: (§3)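 CT-26 subcutaneous flank tumour model in male BALB/c mice, five per group, dosed orally at 50mg/kg daily in 5% NMP/95% PEG 400 versus vehicle. After treatment, heart, liver, spleen, lung and kidney collected, sectioned and stained with H&E for histological examination.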

[11] = Hepatotoxicity in BALB/c mouse implanted with mouse CT26 cells assessed as effect on liver morphology by measuring cell inflammation at 50 mg/kg, po administered once daily by H and E staining based histopathological analysis; format: toxicity, organism-based; settings: in vivo; procedure, shortened: as §3
[12] = Hepatotoxicity in BALB/c mouse implanted with mouse CT26 cells assessed as effect on liver morphology by measuring edema at 50 mg/kg, po administered once daily by H and E staining based histopathological analysis; format: toxicity, organism-based; settings: in vivo; procedure, shortened: as §3
[13] = Toxicity in BALB/c mouse implanted with mouse CT26 cells assessed as effect on spleen morphology by measuring edema at 50 mg/kg, po administered once daily by H and E staining based histopathological analysis; format: organism-based; settings: in vivo; procedure, shortened: as §3
[14] = Toxicity in BALB/c mouse implanted with mouse CT26 cells assessed as effect on lung morphology by measuring cell inflammation at 50 mg/kg, po administered once daily by H and E staining based histopathological analysis; format: organism-based; settings: in vivo; procedure, shortened: as §3
[15] = Toxicity in BALB/c mouse implanted with mouse CT26 cells assessed as effect on lung morphology by measuring edema at 50 mg/kg, po administered once daily by H and E staining based histopathological analysis; format: organism-based; settings: in vivo; procedure, shortened: as §3
[16] = Toxicity in BALB/c mouse implanted with mouse CT26 cells assessed as effect on lung morphology by measuring necrosis at 50 mg/kg, po administered once daily by H and E staining based histopathological analysis; format: organism-based; settings: in vivo; procedure, shortened: as §3
[17] = Toxicity in BALB/c mouse implanted with mouse CT26 cells assessed as effect on kidney morphology by measuring cell inflammation at 50 mg/kg, po administered once daily by H and E staining based histopathological analysis; format: organism-based; settings: in vivo; procedure, shortened: as §3
U-251 [18] = test: Decrease in total STAT3 level in human U251 cells at 200 nM after 24 hrs by Western blot analysis; format: ADME, cell-based; settings: u-251, 24 h, 0.2 µM
Procedure, shortened: (§4)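 Cells treated 24 and 48 h. Lysed in RIPA with protease inhibitors, protein quantified by BCA, equal amounts run on 10% SDS-PAGE and transferred to PVDF. Blocked in 5% milk, probed overnight at 4 °C with anti-total STAT3, anti-p-STAT3 (Tyr705) and GAPDH antibodies. ECL detection.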

HepG2 [19] = test: Decrease in total STAT3 level in human HepG2 cells at 400 nM after 24 hrs by Western blot analysis; format: ADME, cell-based; settings: hepg2, 24 h, 0.4 µM; procedure, shortened: as §4
[20] = biological target: T1, Signal transducer and activator of transcription 3 (Homo sapiens, UniProt P40763); test: Inhibition of STAT3 phosphorylation at Y705 residue in human U251 cells at 200 nM after 24 hrs by Western blot analysis; format: cell-based; procedure, shortened: as §4
T1 sequence (P40763 whole entry): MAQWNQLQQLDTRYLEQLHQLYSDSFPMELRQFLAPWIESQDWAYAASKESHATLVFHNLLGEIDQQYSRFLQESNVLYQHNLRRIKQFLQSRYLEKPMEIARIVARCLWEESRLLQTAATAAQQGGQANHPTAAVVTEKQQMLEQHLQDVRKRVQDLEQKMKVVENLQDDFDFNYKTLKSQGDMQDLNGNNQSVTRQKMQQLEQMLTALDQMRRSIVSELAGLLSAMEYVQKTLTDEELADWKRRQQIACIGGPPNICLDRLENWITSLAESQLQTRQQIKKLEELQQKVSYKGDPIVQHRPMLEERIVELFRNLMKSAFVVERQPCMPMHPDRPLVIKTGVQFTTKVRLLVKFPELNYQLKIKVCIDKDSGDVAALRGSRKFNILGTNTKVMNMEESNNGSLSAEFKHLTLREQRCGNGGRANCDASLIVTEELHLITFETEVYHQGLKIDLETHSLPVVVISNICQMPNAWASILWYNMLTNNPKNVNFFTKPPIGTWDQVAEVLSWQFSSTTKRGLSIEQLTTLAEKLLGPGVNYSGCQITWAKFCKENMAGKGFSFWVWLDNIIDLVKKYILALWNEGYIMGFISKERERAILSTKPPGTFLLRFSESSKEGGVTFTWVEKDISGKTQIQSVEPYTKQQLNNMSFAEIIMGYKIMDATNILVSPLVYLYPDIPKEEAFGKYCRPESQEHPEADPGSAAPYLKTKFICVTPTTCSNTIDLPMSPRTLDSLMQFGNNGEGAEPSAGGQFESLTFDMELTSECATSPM

HepG2 [21] = test: Decrease in total STAT3 expression in human HepG2 cells at 400 nM after 24 hrs by DAPI staining based immunofluorescence microscopic analysis; format: ADME, cell-based; settings: hepg2, 24 h, 0.4 µM
Procedure, shortened: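 HepG2 cells treated 24 h, stained with the same anti-total STAT3 antibody as the blots, nuclei counterstained with DAPI. Imaged on an inverted microscope with a 20× objective.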

U-251 [22] = test: Decrease in total STAT3 level in human U251 cells at 200 nM after 24 to 48 hrs by sandwich-ELISA; format: ADME, cell-based; settings: u-251, 0.2 µM
Procedure, shortened: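 Cells treated 24 or 48 h. Whole-cell lysates made in lysis buffer with protease inhibitor cocktail. Total STAT3 and p-STAT3 Y705 measured by sandwich ELISA. Three repeats; groups compared with control by paired t-test; means ± S.D.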

[23] = biological target: T1, Signal transducer and activator of transcription 3; test: Inhibition of biotin-labelled DNA probe binding to recombinant N-terminal FLAG-tagged STAT3 (unknown origin) expressed in HEK293 cells at 100 to 200 nM by EMSA; format: cell-based
Procedure, shortened: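 HEK293T cells transiently transfected with N-terminal FLAG-STAT3 (10 µg per 10 cm dish) and harvested at 48 h. STAT3 purified on anti-FLAG magnetic beads and eluted with FLAG peptide (200 µg/mL). Chemiluminescent EMSA with biotin-labelled STAT3 probe, 5 µL protein and 1 µL probe per lane. Cold-probe and anti-STAT3 antibody lanes included.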

[24] = biological target: T1, Signal transducer and activator of transcription 3; test: Binding affinity to recombinant N-terminal His-tagged STAT3 (unknown origin) expressed in baculovirus infected Sf9 insect cells by SPR analysis
Procedure, shortened: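 STAT3 made by baculovirus: bacmid generated in Sf9, virus amplified in Sf9, protein expressed in High Five cells. Purified on Ni-NTA and by gel filtration (>90% pure). Amine-coupled to a CM5 chip. Compound run at 18.75–600 nM in 5% DMSO/PBS on Biacore X100. KD taken from equilibrium fit.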

Which IC50 (U-251 [1]) does the source give for `O=C(NCCN1CCCCC1)c1cc2c(o1)C(=O)c1ccccc1C2=O` here?
Its IC50 is 220 nM.

And the IC50 (HepG2 [2])?
The IC50 was 490 nM.

And the IC50 (HT-29 [3])?
Its IC50 is 70 nM.

And the IC50 (PC-3)?
Its IC50 is 4130 nM.

And the “Ratio IC50” value (HepG2 [4])?
Its value is >10.

And the “Ratio IC50” value (HT-29 [5])?
The value was >10.

And the “Ratio IC50” value (CT26 [6])?
The value was >10.

What about the solubility at 24 h [7] of the same compound?
The solubility at 24 h was 201 µM (≈ 70.8 µg/mL).

And the inhibition in vivo at 50 mg/kg (CT26 [8])?
Its inhibition in vivo at 50 mg/kg is 63%.

And the T/C (CT26 [9])?
The T/C was 28%.

And the Activity [10]?
The Activity was “Non-Toxic”.

What about the Activity [11] of the same compound?
Its Activity is “Non-Toxic”.

What about the Activity [12] of the same compound?
The Activity was “Non-Toxic”.

And the Activity [13]?
Its Activity is “Non-Toxic”.

And the Activity [14]?
Its Activity is “Non-Toxic”.

And the Activity [15]?
Its Activity is “Non-Toxic”.

And the Activity [16]?
Its Activity is “Non-Toxic”.

What about the Activity [17] of the same compound?
Its Activity is “Non-Toxic”.

What about the Activity (U-251 [18]) of the same compound?
The Activity was “Toxic”.

And the Activity (HepG2 [19])?
Its Activity is “Toxic”.

And the inhibition [20]?
Its inhibition is “Active”.

What about the Activity (HepG2 [21]) of the same compound?
The Activity was “Toxic”.

And the Activity (U-251 [22])?
The Activity was “Toxic”.

And the inhibition [23]?
The inhibition was “Active”.

And the Kd [24]?
The Kd was 110 nM.
